Source: ChEMBL document CHEMBL1828575, “Design, synthesis and antiproliferative activities of biarylolefins based on polyhydroxylated and carbohydrate scaffolds” (Eur J Med Chem, 2011)

Assays:
Format in all cases: functional
[1] = tested on: MDA-MB-231; test: Antitumor activity against human MDA-MB-231 cells after 48 hrs by SRB assay; conditions: MDA-MB-231, 48 h; for CC50: read-out: LC50 (the source's name)
Procedure, shortened: (§1)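 NCI60 panel in RPMI 1640 with 5% FBS and 2 mM L-glutamine. Cells were plated at 5000–40,000/well by doubling time, held 24 h, then time-zero plates were TCA-fixed. Five concentrations (10-fold or half-log dilutions of DMSO stocks) were applied for 48 h at 37 °C, 5% CO2. Cells were fixed with cold TCA (10% final adherent, 16% suspension) and stained with 0.4% SRB. Bound dye was dissolved in 10 mM Tris and read at 515 nm. GI50, TGI and LC50 were calculated per line.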

[2] = tested on: MCF7; test: Cytotoxicity against human MCF7 cells assessed as cellular growth at 10 uM after 48 hrs by SRB assay
Procedure, shortened: (§2)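 NCI-60 panel lines grown in RPMI 1640 with 5% FBS and 2 mM L-glutamine. Plated at 5000–40,000 cells/well and preincubated 24 h at 37 °C, 5% CO₂, with time-zero plates fixed in TCA. Compounds, dissolved in DMSO and diluted in medium, were applied for 48 h. Cells were TCA-fixed (10% final for adherent, 16% for suspension) and stained with 0.4% SRB in 1% acetic acid. Dye was solubilised in 10 mM Tris base and read at 515 nm; growth was expressed as a percentage of untreated control.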

[3] = tested on: MOLT-4; test: Cytotoxicity against human MOLT4 cells assessed as cellular growth at 10 uM after 48 hrs by SRB assay; procedure, shortened: as §2
[4] = tested on: NCI-H23; test: Antitumor activity against human NCI-H23 cells after 48 hrs by SRB assay; conditions: NCI-H23, 48 h; procedure, shortened: as §1
[5] = tested on: NCI-H522; test: Antitumor activity against human NCI-H522 cells after 48 hrs by SRB assay; conditions: NCI-H522, 48 h; for CC50: read-out: LC50 (the source's name); procedure, shortened: as §1
[6] = tested on: SK-MEL-2; test: Cytotoxicity against human SK-MEL-2 cells assessed as cellular growth at 10 uM after 48 hrs by SRB assay; procedure, shortened: as §2
[7] = tested on: OVCAR-4; test: Antitumor activity against human OVCAR4 cells after 48 hrs by SRB assay; conditions: OVCAR-4, 48 h; procedure, shortened: as §1
[8] = tested on: SF-539; test: Cytotoxicity against human SF539 cells assessed as cellular growth at 10 uM after 48 hrs by SRB assay; procedure, shortened: as §2
[9] = tested on: IGROV-1; test: Cytotoxicity against human IGROV1 cells assessed as cellular growth at 10 uM after 48 hrs by SRB assay
Procedure, shortened: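 NCI60 single-dose screen of cells in RPMI 1640 with 5% FBS and 2 mM L-glutamine, preincubated 24 h at 37 °C, 5% CO₂. Cells were then exposed 48 h to compound added from DMSO stock. TCA-fixed, stained with 0.4% SRB in 1% acetic acid, dye solubilised in 10 mM Tris base and read at 515 nm. Growth is given as percent of untreated control.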

[10] = tested on: TK-10; test: Cytotoxicity against human TK10 cells assessed as cellular growth at 10 uM after 48 hrs by SRB assay; procedure, shortened: as §2
[11] = tested on: NCI/ADR-RES; test: Cytotoxicity against human NCI/ADR-RES cells assessed as cellular growth at 10 uM after 48 hrs by SRB assay; procedure, shortened: as §2
[12] = tested on: MCF7; test: Antitumor activity against human MCF7 cells after 48 hrs by SRB assay; conditions: MCF7, 48 h; procedure, shortened: as §1
[13] = tested on: SN12C; test: Cytotoxicity against human SN12C cells assessed as cellular growth at 10 uM after 48 hrs by SRB assay; procedure, shortened: as §2
[14] = tested on: EKVX; test: Antitumor activity against human EKVX cells after 48 hrs by SRB assay; procedure, shortened: as §1
[15] = tested on: HCT-15; test: Antiproliferative activity against human HCT15 cells after 48 hrs by SRB assay; conditions: HCT-15, 48 h
Procedure, shortened: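 NCI60 screen: cells grown in RPMI 1640 with 5% FBS and 2 mM L-glutamine, plated at 5000–40,000 cells/well by doubling time, preincubated 24 h at 37 °C with 5% CO2. Compounds were diluted from DMSO stocks and given for 48 h, at five concentrations for dose response. A time-zero plate was TCA-fixed. Cells were TCA-fixed, stained with 0.4% SRB and read at 515 nm, with growth expressed relative to untreated controls.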

[16] = tested on: SN12C; test: Antitumor activity against human SN12C cells after 48 hrs by SRB assay
Procedure, shortened: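 NCI60 panel cells grown in RPMI 1640 with 5% FBS and 2 mM L-glutamine, plated at 5000–40,000 cells/well and preincubated 24 h at 37 °C, 5% CO₂. Compound was added from DMSO at five concentrations, 10-fold or 1/2 log dilutions, then incubated 48 h.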

[17] = tested on: NCI/ADR-RES; test: Antitumor activity against human NCI/ADR-RES cells after 48 hrs by SRB assay; procedure, shortened: as §1
[18] = tested on: IGROV-1; test: Antitumor activity against human IGROV1 cells after 48 hrs by SRB assay; conditions: IGROV-1, 48 h; procedure, shortened: as §1
[19] = tested on: K562; test: Antitumor activity against human K562 cells after 48 hrs by SRB assay; conditions: K562, 48 h; procedure, shortened: as §1
[20] = tested on: Malme-3M; test: Cytotoxicity against human MALME-3M cells assessed as cellular growth at 10 uM after 48 hrs by SRB assay; procedure, shortened: as §2
[21] = tested on: T47D; test: Cytotoxicity against human T47D cells assessed as cellular growth at 10 uM after 48 hrs by SRB assay; procedure, shortened: as §2
[22] = read-out: LC50 (the source's name)
[23] = read-out: pLC50 (the source's name) (converted)

COc1cc(/C(=C2\O[C@@H]([C@H]3COC(C)(C)O3)[C@H]3OC(C)(C)O[C@@H]23)c2ccc3ccccc3c2)cc(OC)c1OC
GI50 [1]: 6.28 µM | TGI [1]: 69.7 µM | CC50 [1]: > 100 µM | Activity [2]: 22.8% | Activity [3]: 62.4% | GI50 ([4]; read-out: GI50): 5.43 µM | CC50 [4, 22]: > 100 µM | TGI ([4]; read-out: TGI): > 100 µM | GI50 ([4]; read-out: pGI50 (converted)): 5.37 µM | CC50 [4, 23]: > 100 µM | TGI ([4]; read-out: pTGI (converted)): > 100 µM | GI50 [5]: 2.26 µM | TGI [5]: 6.54 µM | CC50 [5]: > 100 µM | Activity [6]: -49.67% | GI50 ([7]; read-out: GI50): 2.82 µM | CC50 [7, 22]: > 100 µM | TGI ([7]; read-out: TGI): 6.02 µM | GI50 ([7]; read-out: pGI50 (converted)): 14.1 µM | CC50 [7, 23]: > 100 µM | TGI ([7]; read-out: pTGI (converted)): 11 µM | Activity [8]: 26.42% | Activity [9]: -21.44% | Activity [10]: 22.74% | Activity [11]: 25.91% | GI50 ([12]; read-out: GI50): 3.69 µM | CC50 [12, 22]: > 100 µM | TGI ([12]; read-out: TGI): 14.4 µM | GI50 ([12]; read-out: pGI50 (converted)): 3.63 µM | CC50 [12, 23]: > 100 µM | TGI ([12]; read-out: pTGI (converted)): 14.5 µM | Activity [13]: 24.83% | GI50 ([14]; read-out: GI50): 5.59 µM | CC50 [14, 22]: > 100 µM | TGI ([14]; read-out: TGI): > 100 µM | GI50 ([14]; read-out: pGI50 (converted)): 5.62 µM | CC50 [14, 23]: > 100 µM | TGI ([14]; read-out: pTGI): > 100 µM | CC50 [15, 22]: > 100 µM | CC50 [15, 23]: > 100 µM | GI50 ([16]; read-out: GI50): 3.65 µM | CC50 [16, 22]: > 100 µM | TGI ([16]; read-out: TGI): > 100 µM | GI50 ([16]; read-out: pGI50 (converted)): 3.16 µM | CC50 [16, 23]: > 100 µM | TGI ([16]; read-out: pTGI): > 100 µM | GI50 [17]: 4.26 µM | LC50 [17]: > 100 µM | TGI [17]: 22.3 µM | GI50 ([18]; read-out: GI50): 3.3 µM | CC50 [18, 22]: > 100 µM | TGI ([18]; read-out: TGI): > 100 µM | GI50 ([18]; read-out: pGI50 (converted)): 2.82 µM | CC50 [18, 23]: > 100 µM | TGI ([18]; read-out: pTGI): > 100 µM | GI50 ([19]; read-out: GI50): 4.02 µM | CC50 [19, 22]: > 100 µM | TGI ([19]; read-out: TGI): > 100 µM | GI50 ([19]; read-out: pGI50 (converted)): 3.98 µM | CC50 [19, 23]: > 100 µM | TGI ([19]; read-out: pTGI): > 100 µM | Activity [20]: -25.39%

COc1ccc(/C(=C2\O[C@@H]([C@H]3COC(C)(C)O3)[C@H]3OC(C)(C)O[C@@H]23)c2cc(OC)c(OC)c(OC)c2)cc1O
GI50 [1]: 6.28 µM | TGI [1]: 69.7 µM | CC50 [1]: > 100 µM | Activity [2]: 60.66% | Activity [3]: 60.46% | GI50 ([4]; read-out: GI50): 21.8 µM | CC50 [4, 22]: > 100 µM | TGI ([4]; read-out: TGI): 74.9 µM | GI50 ([4]; read-out: pGI50 (converted)): 20.9 µM | CC50 [4, 23]: > 100 µM | TGI ([4]; read-out: pTGI (converted)): 74.1 µM | GI50 [5]: 2.95 µM | TGI [5]: 7.54 µM | CC50 [5]: 85.6 µM | GI50 ([7]; read-out: GI50): 37.5 µM | CC50 [7, 22]: > 100 µM | TGI ([7]; read-out: TGI): > 100 µM | GI50 ([7]; read-out: pGI50 (converted)): 37.2 µM | CC50 [7, 23]: > 100 µM | TGI ([7]; read-out: pTGI (converted)): > 100 µM | Activity [8]: 21.53% | Activity [9]: 92.61% | Activity [10]: 116.76% | Activity [11]: -10.52% | GI50 ([12]; read-out: GI50): 1.23 µM | CC50 [12, 22]: > 100 µM | TGI ([12]; read-out: TGI): > 100 µM | GI50 ([12]; read-out: pGI50 (converted)): 12.3 µM | CC50 [12, 23]: > 100 µM | TGI ([12]; read-out: pTGI (converted)): > 100 µM | Activity [21]: 115.08% | Activity [13]: 84.5% | GI50 ([14]; read-out: GI50): 37.4 µM | CC50 [14, 22]: > 100 µM | TGI ([14]; read-out: TGI): > 100 µM | GI50 ([14]; read-out: pGI50 (converted)): 37.2 µM | CC50 [14, 23]: > 100 µM | TGI ([14]; read-out: pTGI): > 100 µM | CC50 [15, 22]: > 100 µM | CC50 [15, 23]: > 100 µM | CC50 [16, 22]: > 100 µM | TGI ([16]; read-out: TGI): > 100 µM | GI50 ([16]; read-out: pGI50 (converted)): 8.91 µM | CC50 [16, 23]: > 100 µM | TGI ([16]; read-out: pTGI): > 100 µM | GI50 [17]: 4.26 µM | LC50 [17]: > 100 µM | TGI [17]: 22.3 µM | GI50 ([18]; read-out: GI50): 45.1 µM | CC50 [18, 22]: > 100 µM | TGI ([18]; read-out: TGI): > 100 µM | GI50 ([18]; read-out: pGI50 (converted)): 44.7 µM | CC50 [18, 23]: > 100 µM | TGI ([18]; read-out: pTGI): > 100 µM | GI50 ([19]; read-out: GI50): 6.28 µM | CC50 [19, 22]: > 100 µM | TGI ([19]; read-out: TGI): > 100 µM | GI50 ([19]; read-out: pGI50 (converted)): 6.31 µM | CC50 [19, 23]: > 100 µM | TGI ([19]; read-out: pTGI): > 100 µM | Activity [20]: 69.57%
